From ChEMBL document CHEMBL1122224, “Synthesis and gastric antisecretory properties of 4,5-unsaturated derivatives of 15-deoxy-16-hydroxy-16-methylprostaglandin E1” (J Med Chem, 1983) come the findings set out here.

The subject of series [1] is Canis familiaris. In words: Antisecretory activity after ig administration in histamine-stimulated gastric fistula dogs; Range is 4.5-10.0. In kind it is functional. The note with it: Canis lupus familiaris, Stomach, po. In short, it runs like this:
(§1)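 Conscious gastric-fistula dogs, fasted 18 h, in Pavlov stands with iv 0.15 M NaCl. After basal collection, histamine is infused iv at 1.0 mg/h (about 6.5 mL/h). At the steady-state plateau, the PG is given intragastrically through a dosing plug and the cannula is closed 30 min. Collections are then taken every 15 min and titrated with 0.1 N NaOH to pH 7.0.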

The subject of series [2] is Rattus norvegicus. Description: Diarrheal effect after ig administration in rats. The format is functional. Conditions: po. An outline of the steps:
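Male Charles River rats, 210–230 g, are fasted 24 h and housed singly. Logarithmically graded oral PG doses are given, N = 6–12. Diarrhea is scored all-or-none at hourly intervals up to 8 h after dosing, and an ED50 is derived.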

Series [3] is described as follows: Ratio of ED50 of diarrheal effect to antisecretory effect. In kind it is ADME. Conditions: read-out: Therapeutic index. An outline of the steps: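 Ratio of the oral diarrheal ED50 in fasted male rats to the ig antisecretory ED50 in histamine-stimulated gastric-fistula dogs.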
Series [4] deals with Canis familiaris. In words: Antisecretory activity after iv administration in histamine-stimulated Heidenhain pouch dogs; Range is 0.3-1.0. The format is functional. The note with it: Canis lupus familiaris. An outline of the steps:
(§2)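 Conscious Heidenhain-pouch dogs, fasted 18 h, with iv saline. Histamine is infused at 1.0 mg/h (about 13.0 mL/h) to a steady plateau. A single iv bolus of PG follows, from ethanol stock diluted in isoosmotic phosphate buffer (≤20% alcohol). Doses are log-spaced, usually 0.1–100 μg/kg, with ≥2 dogs per dose. Acid is measured by titration to pH 7.0 in 15-min samples; ED50 is the 50% inhibition of total acid output.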

For series [5], the system named is Canis familiaris. In words: Antisecretory activity after ig administration in histamine-stimulated gastric fistula dogs; Range is 2.4-3.0. The note with it: Canis lupus familiaris, Stomach, po. The format is functional. An outline of the steps: as §1
Series [6] deals with Canis familiaris. In words: Antisecretory activity after iv administration in histamine-stimulated Heidenhain pouch dogs. In kind it is functional. The note with it: Canis lupus familiaris. An outline of the steps:
as §2

Series [7] concerns Canis familiaris. In words: Antisecretory activity after ig administration in histamine-stimulated gastric fistula dogs; Range is 6.5-10.0. The format is functional. Conditions: Canis lupus familiaris, Stomach, po. In short, it runs like this:
as §1

Series [8] has as its system Canis familiaris. In words: Antisecretory activity after ig administration in histamine-stimulated gastric fistula dogs; Range is 0.3-1.0. The format is functional. Conditions: Canis lupus familiaris, Stomach, po. An outline of the steps:
as §1

Series [9] deals with Canis familiaris. In words: Antisecretory activity after iv administration in histamine-stimulated Heidenhain pouch dogs; Range is 0.1-0.3. In kind it is functional. Conditions: Canis lupus familiaris. In short, it runs like this:
as §2

Series [10] has as its system Canis familiaris. Description: Antisecretory activity after ig administration in histamine-stimulated gastric fistula dogs; Range is 5.5-10.0. In kind it is functional. Conditions: Canis lupus familiaris, Stomach, po. In short, it runs like this:
as §1

Molecules are shown by their SMILES.

The ED50 is the dose at which the effect has come halfway, by size or by number of responders. Consider `CCCCC(C)(O)C/C=C/[C@H]1[C@H](O)CC(=O)[C@@H]1C/C=C\CCCC(=O)OC` (stereo not given in full), for which the values for the 50% effective dose (ED50) in series [1], in series [2] and in series [4] were 4.5 µg/kg, 124 µg/kg and 0.3 µg/kg, respectively. In addition, the selectivity ratio in [3] came out at 27.6.

Take `CCCCC(C)(C)[C@H](O)/C=C/C1[C@H](O)CC(=O)[C@@H]1C/C=C\CCCC(=O)OC` (stereo not given in full): the ED50 in series [2] stood at 10 µg/kg; in series [5], 2.4 µg/kg. The selectivity ratio in [3] came out at 4.2.

For the molecule `CCCCC(C)(O)C/C=C/[C@H]1[C@H](O)CC(=O)[C@@H]1CCC#CCCC(=O)OC` (stereo not given in full), the ED50 in series [6] is > 100 µg/kg.

In turn, `CCCCC(C)(O)C/C=C/[C@H]1[C@H](O)CC(=O)[C@@H]1CC/C=C/CCC(=O)OC` (stereo not given in full) had an ED50 in series [6] of 10 µg/kg.

Take `CCCCC[C@](C)(O)/C=C/C1[C@H](O)CC(=O)[C@@H]1C/C=C\CCCC(=O)OC` (stereo not given in full): the ED50 in series [2] worked out at 27 µg/kg; in [7] it was 6.5 µg/kg. Further, the selectivity ratio in [3] was found to be 4.2.

Consider `CCCCC(C)(O)C/C=C/[C@H]1[C@H](O)CC(=O)[C@@H]1CC/C=C\CCC(=O)OC` (stereo not given in full) [ENISOPROST], for which the ED50 in series [2] is 62 µg/kg; in series [8], 0.3 µg/kg; in [9], 0.1 µg/kg. Further, the selectivity ratio in series [3] came out at 208.

Consider `CCCCC(C)(O)C/C=C/[C@H]1[C@H](O)CC(=O)[C@@H]1CCCCCCC(=O)OC` (stereo not given in full) [MISOPROSTOL], for which the ED50 in series [10] was found to be 5.5 µg/kg; in series [2], 366 µg/kg; in series [4], 0.3 µg/kg. For the same molecule, in [3], the selectivity ratio worked out at 66.5.
